Results taken from ChEMBL document CHEMBL2331406, “In vitro activity of scorpiand-like azamacrocycle derivatives in promastigotes and intracellular amastigotes of Leishmania infantum and Leishmania braziliensis” (Eur J Med Chem, 2013).
Active and inactive are the calls of the source. The calls are words filed in the database; no cut-off is given here.

Columns and labels:
[1] = Selectivity index, ratio of IC50 for mouse J774.2 cells to IC50 for promastigote form of Leishmania infantum MCAN/ES/2001/UCM-10; type: toxicity
In short: (§1)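 J774.2 toxicity: 72 h at the same concentrations, viability by flow cytometry with propidium iodide/fluorescein diacetate; IC50 by linear regression. SI = macrophage IC50/parasite IC50; ratio is compound SI over Glucantime SI.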

[2] = Selectivity index, ratio of IC50 for mouse J774.2 cells to IC50 for amastigote form of Leishmania braziliensis MHOM/BR/1975/M2904 infected in J774.2 cells; type: toxicity, cell-based
In short: (§2)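 J774.2 macrophages in MEM + 2 mM glutamine + 20% inactivated FCS were infected with stationary-phase promastigotes (10:1) for 24 h at 37 °C, 5% CO2. After washing, compounds were added at […] for 72 h. Amastigote reduction was scored in methanol-fixed, Giemsa-stained preparations; IC50 by regression; triplicates. SI = J774.2 IC50 (72 h flow cytometry)/amastigote IC50; ratio is versus Glucantime SI.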

Leishmania infantum [3] = assay: Antileishmanial activity against amastigote form of Leishmania infantum MCAN/ES/2001/UCM-10 infected in J774.2 cells after 72 hrs by haemocytometric analysis; type: functional, organism-based
In short: (§3)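 J774.2 macrophages grown in MEM with 2 mM glutamine and 20% inactivated FCS at 37 °C in 5% CO2. Infected with stationary-phase promastigotes at 10:1 for 24 h, then washed free of non-phagocytosed parasites. Compounds at 1, 10, 25, 50 and 100 for 72 h. Amastigotes counted on methanol-fixed, Giemsa-stained preparations and % reduction taken vs untreated. IC50 by linear regression of Kc values; three separate determinations.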

Leishmania braziliensis [4] = assay: Antileishmanial activity against amastigote form of Leishmania braziliensis MHOM/BR/1975/M2904 infected in J774.2 cells after 72 hrs by haemocytometric analysis; type: functional, cell-based, MHOM/BR/75/M2904; in short: as §3
[5] = Selectivity index, ratio of IC50 for mouse J774.2 cells to IC50 for axenic amastigote form of Leishmania braziliensis MHOM/BR/1975/M2904; type: toxicity
In short: (§4)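 Axenic amastigotes obtained by 3-day promastigote transformation in supplemented M199 + 10% heat-inactivated FCS, pH 5.4, 37 °C. […] Host toxicity: J774.2, 72 h, PI/FDA flow cytometry. SI = macrophage IC50/axenic amastigote IC50; ratio is compound SI over Glucantime SI.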

Leishmania braziliensis [6] = assay: Antileishmanial activity against axenic amastigote form of Leishmania braziliensis MHOM/BR/1975/M2904 after 72 hrs by haemocytometric analysis; type: functional, MHOM/BR/75/M2904
In short: (§5)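 Axenic amastigotes made by culturing promastigotes 3 days at 37 °C in M199 with 10% heat-inactivated FCS plus organic acids, amino acids, sucrose, bicarbonate, MES, haemin and gentamicin, pH 5.4. Compound effect counted in a Neubauer haemocytometer chamber. IC50 by linear regression of Kc values at 1, 10, 25, 50 and 100.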

[7] = Selectivity index, ratio of IC50 for mouse J774.2 cells to IC50 for promastigote form of Leishmania braziliensis MHOM/BR/1975/M2904; type: toxicity
Leishmania infantum [8] = assay: Antileishmanial activity against promastigote form of Leishmania infantum MCAN/ES/2001/UCM-10 after 72 hrs by haemocytometric analysis; type: functional, organism-based
In short: (§6)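 Promastigotes grown at 28 °C in MTL medium with 10% inactivated FCS. Compounds in DMSO (0.1%), diluted in culture medium to 100, 50, 25, 10 and 1. Cells counted at 72 h in a Neubauer haemocytometric chamber. IC50 (50% inhibition) by linear regression of Kc values.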

[9] = Selectivity index, ratio of IC50 for mouse J774.2 cells to IC50 for amastigote form of Leishmania infantum MCAN/ES/2001/UCM-10 infected in J774.2 cells; type: toxicity, cell-based; in short: as §2
[10] = Selectivity index, ratio of IC50 for mouse J774.2 cells to IC50 for axenic amastigote form of Leishmania infantum MCAN/ES/2001/UCM-10; type: toxicity; in short: as §4
Leishmania infantum [11] = assay: Antileishmanial activity against axenic amastigote form of Leishmania infantum MCAN/ES/2001/UCM-10 after 72 hrs by haemocytometric analysis; type: functional, organism-based; in short: as §5
[12] = Ratio of compound selectivity index to glucantime selectivity index for promastigote form of Leishmania braziliensis MHOM/BR/1975/M2904 over mouse J774.2 cells
Leishmania braziliensis [13] = assay: Antileishmanial activity against promastigote form of Leishmania braziliensis MHOM/BR/1975/M2904 assessed as empty cytoplasmic at IC25 concentration after 96 hrs by MET microscopic analysis; type: functional; conditions: MHOM/BR/75/M2904
In short: (§7)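 Promastigotes at 5 × 10^5 cells/mL in MTL medium with compound at IC25 for 96 h. Ultrastructure examined by transmission electron microscopy against untreated control parasites.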

[14] = Ratio of compound selectivity index to glucantime selectivity index for amastigote form of Leishmania braziliensis MHOM/BR/1975/M2904 infected in J774.2 cells over mouse J774.2 cells; in short: as §2
[15] = Ratio of compound selectivity index to glucantime selectivity index for axenic amastigote form of Leishmania infantum MCAN/ES/2001/UCM-10 over mouse J774.2 cells; in short: as §4
Leishmania braziliensis [16] = assay: Antileishmanial activity against promastigote form of Leishmania braziliensis MHOM/BR/1975/M2904 after 72 hrs by haemocytometric analysis; type: functional; conditions: MHOM/BR/75/M2904, 72 h; in short: as §6
Leishmania braziliensis [17] = assay: Antileishmanial activity against promastigote form of Leishmania braziliensis MHOM/BR/1975/M2904 assessed as cytoplasmic alterations at IC25 concentration after 96 hrs by MET microscopic analysis; type: functional; conditions: MHOM/BR/75/M2904; in short: as §7
[18] = Ratio of compound selectivity index to glucantime selectivity index for amastigote form of Leishmania infantum MCAN/ES/2001/UCM-10 infected in J774.2 cells over mouse J774.2 cells; in short: as §2
Leishmania braziliensis [19] = assay: Antileishmanial activity against promastigote form of Leishmania braziliensis MHOM/BR/1975/M2904 assessed as mortality at IC25 concentration after 96 hrs by MET microscopic analysis; type: functional; conditions: MHOM/BR/75/M2904; in short: as §7
J774.2 = assay: Cytotoxicity against mouse J774.2 cells after 72 hrs by PI-staining based flow cytometric analysis; type: cell-based; conditions: J774.2, 72 h
In short: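 J774.2 macrophages (ECACC 91051511, female BALB/c mouse tumour) treated 72 h with 100, 50, 25, 10 and 1 of compound. Propidium iodide then fluorescein diacetate each added for 10 min at 28 °C in the dark. Cells pelleted at 400g, washed in PBS and analysed by flow cytometry. Viability % vs control; IC50 by linear regression of Kc values.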

Leishmania braziliensis [20] = assay: Antileishmanial activity against promastigote form of Leishmania braziliensis MHOM/BR/1975/M2904 assessed as electro-dense vesicles at IC25 concentration after 96 hrs by MET microscopic analysis; type: functional; conditions: MHOM/BR/75/M2904; in short: as §7
[21] = Ratio of compound selectivity index to glucantime selectivity index for axenic amastigote form of Leishmania braziliensis MHOM/BR/1975/M2904 over mouse J774.2 cells; in short: as §4
[22] = Ratio of compound selectivity index to glucantime selectivity index for promastigote form of Leishmania infantum MCAN/ES/2001/UCM-10 over mouse J774.2 cells; in short: as §1
Leishmania braziliensis [23] = assay: Antileishmanial activity against promastigote form of […] MHOM/BR/1975/M2904 infected in J774.2 cells assessed as inhibition of number of amastigotes per host cell at IC25 concentration incubated for 12 hrs followed by compound washout measured after 48 hrs by microscopic analysis; type: functional; conditions: MHOM/BR/75/M2904
In short: (§8)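 J774.2 cells seeded at 1 × 10^4 cells/well on coverslips and cultured 2 days. Infected with promastigotes at 10:1 with drug at IC25 added immediately, for 12 h at 37 °C in 5% CO2. Parasites and drug washed out, then grown 10 days with washing and fresh medium every 48 h. On methanol-fixed, Giemsa-stained slides, % infected cells and amastigotes per infected cell scored from more than 200 host cells. Three determinations.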

Leishmania braziliensis [24] = assay: Antileishmanial activity against promastigote form of […] Leishmania braziliensis MHOM/BR/1975/M2904 infected in J774.2 cells assessed as inhibition of infection in host cells at IC25 concentration incubated for 12 hrs […] by microscopic analysis; type: functional; conditions: MHOM/BR/75/M2904
Leishmania infantum [25] = assay: Antileishmanial activity against promastigote form of Leishmania infantum MCAN/ES/2001/UCM-10 infected in J774.2 cells assessed as inhibition of number of amastigotes per host cell at IC25 concentration incubated for 12 hrs followed by compound washout measured after 48 hrs by microscopic analysis; type: functional; in short: as §8
Leishmania infantum [26] = assay: Antileishmanial activity against promastigote form of Leishmania infantum MCAN/ES/2001/UCM-10 infected in J774.2 cells assessed as inhibition of infection in host cells at IC25 concentration incubated for 12 hrs followed by compound washout measured after 48 hrs by microscopic analysis; type: functional; in short: as §8
[27] = J774.2 cells, read-out: Ratio IC50
[28] = Leishmania infantum, MCAN/ES/2001/UCM-10, 72 h

Compound: MEGLUMINE ANTIMONATE [listing 1 of 2 here]
- Ratio IC50 [1]: 0.8
- Ratio IC50 [2]: 0.8
- IC50 (Leishmania infantum [3]; j774.2): 30.8 µM
- IC50 (Leishmania braziliensis [4]; j774.2): 19.7 µM
- Ratio IC50 [5]: 0.5
- IC50 (Leishmania braziliensis [6]): 30.9 µM
- Ratio IC50 [7]: 0.6
- IC50 (Leishmania infantum [8]): 18 µM
- Ratio IC50 [9]: 0.5
- Ratio IC50 [10]: 0.5
- IC50 (Leishmania infantum [11]): 31 µM

Compound: Br.NCCCNCCN1CCNCc2cccc(n2)CNCC1
- selectivity ratio [1, 27]: 9.1
- selectivity ratio [2, 27]: 11.5
- IC50 (Leishmania infantum [3]; Leishmania infantum, MCAN/ES/2001/UCM-10, J774.2, 72 h): 44.9 µM
- Ratio [12]: 24
- IC50 (Leishmania braziliensis [4]; Leishmania braziliensis, MHOM/BR/75/M2904, J774.2, 72 h): 19.1 µM
- Activity (Leishmania braziliensis [13]): Active
- Ratio [14]: 14
- Ratio [15]: 15
- selectivity ratio [5, 27]: 7
- IC50 (Leishmania braziliensis [16]): 15.5 µM
- Activity (Leishmania braziliensis [17]): Active
- Ratio [18]: 10
- IC50 (Leishmania braziliensis [6]; Leishmania braziliensis, MHOM/BR/75/M2904, 72 h): 31.4 µM
- Activity (Leishmania braziliensis [19]): Active
- selectivity ratio [7, 27]: 14.2
- IC50 (J774.2): 220 µM
- Activity (Leishmania braziliensis [20]): Active
- Ratio [21]: 14
- IC50 (Leishmania infantum [8]; [28]): 24.2 µM
- selectivity ratio [9, 27]: 4.9
- Ratio [22]: 11
- selectivity ratio [10, 27]: 7.4
- IC50 (Leishmania infantum [11]; [28]): 29.8 µM

Compound: MEGLUMINE ANTIMONATE [listing 2 of 2 here]
- inhibition (Leishmania braziliensis [23]): 37%
- inhibition (Leishmania braziliensis [24]): 22%
- inhibition (Leishmania infantum [25]): 30%
- inhibition (Leishmania infantum [26]): 24%
